Measured values pooled from the literature.
Protocols differ between the studies behind these lines.
Target: Megakaryocyte-associated tyrosine-protein kinase (MATK, Homo sapiens, UniProt P42679)
Sequence (P42679 1-507, as in one of the studies): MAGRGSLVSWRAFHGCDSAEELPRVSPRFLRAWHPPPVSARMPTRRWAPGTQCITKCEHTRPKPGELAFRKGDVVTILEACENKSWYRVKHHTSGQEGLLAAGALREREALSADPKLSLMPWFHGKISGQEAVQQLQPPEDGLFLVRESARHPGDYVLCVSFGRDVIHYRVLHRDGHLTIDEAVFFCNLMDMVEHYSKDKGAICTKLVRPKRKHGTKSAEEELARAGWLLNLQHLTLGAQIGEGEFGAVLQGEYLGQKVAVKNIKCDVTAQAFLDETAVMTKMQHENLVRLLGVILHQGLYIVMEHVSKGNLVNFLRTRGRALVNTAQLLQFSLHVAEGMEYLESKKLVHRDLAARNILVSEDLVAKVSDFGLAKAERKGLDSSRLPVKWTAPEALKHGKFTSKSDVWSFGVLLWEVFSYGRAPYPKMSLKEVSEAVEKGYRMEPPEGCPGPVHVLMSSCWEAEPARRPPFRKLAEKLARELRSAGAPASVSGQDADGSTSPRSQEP

COc1cc(Nc2ncc(F)c(Nc3ccc4c(n3)NC(=O)C(C)(C)O4)n2)cc(OC)c1OC  inhibition (binding; competition with immobilised ligand; 10 µM): 70%
Cn1cc(-c2cccc(N3CCc4c(sc5c4CC(C)(C)C5)C3=O)c2CO)cc(Nc2ccncn2)c1=O  inhibition (enzyme activity; inhibitor; 1 µM): 4%
CC(C)(C)c1cc(C=C(C#N)C#N)cc(Br)c1O  remaining activity (enzyme activity; inhibitor; 0.5 µM): 102%
Cn1cncc1[C@](O)(COc1ccc(C#N)cc1-c1ccc(OC(F)(F)F)cc1)c1ccc(C#N)cc1  remaining binding (cell-free assay; competition with immobilised ligand; 1 µM): 98%
Cn1cc(-c2cc(F)cc(N3CCn4c(cc5c4CCCC5)C3=O)c2CO)cc(Nc2ccc(N3CCN(C4COC4)CC3)cn2)c1=O  inhibition (enzyme activity; inhibitor; 0.1 µM): 9%
Nc1ncc(-c2nc(N3CCOCC3)nc(N3CCOCC3)n2)c(C(F)F)n1  remaining binding (binding; competition with immobilised ligand; 10 µM): 100%
O=c1[nH]c2ccccc2n1C1CCN(Cc2ccc(-c3[nH]c4cc5ncnc5cc4nc3-c3ccccc3)cc2)CC1  remaining signal (cell-free assay; 0.5 µM): 102%
COc1ncccc1-c1cnn2ccc(N3CCN(C(=O)OC(C)C)CC3)nc12  remaining binding (binding; competition with immobilised ligand; 1 µM): 46%
Cc1nn(C)cc1-c1nc2c(N3CCN(Cc4ccc(Cl)cc4)CC3)c(Cl)cnc2[nH]1  remaining binding (binding; competition with immobilised ligand; 1 µM): 82%
